According to ChEMBL document CHEMBL1154693, “Discovery of trans-4-[1-[[2,5-Dichloro-4-(1-methyl-3-indolylcarboxamido)phenyl]acetyl]-(4S)-methoxy-(2S)-pyrrolidinylmethoxy]cyclohexanecarboxylic acid: an orally active, selective very late antigen-4 antagonist” (J Med Chem, 2009):
Blank lines part the entries; values can stand above or below the compound they belong to.

What was measured:
Mus musculus [1] = assay: Antiinflammatory activity in Ascaris suum antigen-induced BALB/c AnNCrj mouse asthma model assessed as inhibition of eosinophil infiltration in BAL fluid at 5 mg.kg, po bid administered 15 mins before and 8, 24 and 32 hrs after antigen challenge measured 48 hrs after antigen challenge; type: functional
Summary of the method: (§1)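 Female BALB/c AnNCrj mice given cyclophosphamide 150 mg/kg po (day 0), sensitized ip with Ascaris suum extract plus alum on days 2 and 14, challenged intratracheally day 22. Compound in 0.5% MC/0.03% Tween 80 po 15 min before and 8, 24, 32 h after challenge; BAL at 48 h, eosinophils from total count times Wright-stained differential.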

Integrin alpha-4/beta-1 [2] = target: T1, Integrin alpha-4/beta-1 (Homo sapiens, UniProt P05556+P13612); assay: Inhibition of europium labeled human VCAM1/Fc chimera binding to human VLA-4 alpha-4-beta-1 expressed in Chinese hamster 4B4 cells by fluorimetric assay; type: cell-based
[3] = Drug level in BALB/c mouse serum at 10 mg/kg, po after 15 mins; type: ADME, organism-based; parameters: dose 10 mg/kg, route oral; details: read-out: Drug uptake
Summary of the method: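 Serum (final 0.01-10%) assayed in the VLA-4/VCAM-1 binding assay, and concentration estimated from a calibration curve of compound spiked into untreated mouse serum.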

Integrin alpha-4/beta-1 [4] = target: T1, Integrin alpha-4/beta-1; assay: Inhibition of europium labeled human VCAM1/Fc chimera binding to human VLA-4 alpha-4-beta-1 expressed in Chinese hamster 4B4 cells in presence of 3% HSA by fluorimetric assay; type: cell-based
Summary of the method: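 CHO-K1 4B4 cells transfected with human α4 and β1, plated at 3 × 10⁵ cells/mL and cultured 2 days, washed with HEPES pH 7.5 buffer containing Ca, Mg, Mn. Compound plus Eu-labeled human VCAM-1/Fc (final 1 nM), with or without human serum albumin, 60 min at room temperature; washed, Eu time-resolved fluorescence read; duplicates.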

[5] = Clearance in Sprague-Dawley rat at 1 mg/kg, iv; type: ADME, organism-based; parameters: dose 1 mg/kg, route intravenous; details: in vivo
Summary of the method: (§2)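 Male Sprague-Dawley rats (7 weeks), fasted 18 h, four per group. 1 mg/kg oral in 0.5% MC or iv in saline, each with 3 equiv NaOH. Plasma drawn at 0.08 (iv) or 0.25 (po), 0.5, 1, 2 and 6 h; LC/MS/MS quantitation, noncompartmental parameters.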

[6] = Volume of distribution at steady state in Sprague-Dawley rat at 1 mg/kg, iv; type: ADME, organism-based; parameters: dose 1 mg/kg, route intravenous; details: in vivo, read-out: Vdss; summary of the method: as §2
[7] = Half life in Sprague-Dawley rat at 1 mg/kg, iv; type: ADME, organism-based; parameters: dose 1 mg/kg, route intravenous; details: in vivo; summary of the method: as §2
[8] = target: Integrin alpha-4/beta-7 (Homo sapiens) (UniProt P13612+P26010); assay: Inhibition of MAdCAM1 binding to integrin alpha4beta7 receptor in human RPMI8866 cells at 16 uM by cell/protein binding assay; type: cell-based
Summary of the method: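 RPMI8866 human B cells (α4β7+, β1−) at 1.2 × 10⁶/well in HEPES buffer containing BSA, DTPA, Ca, Mg and Mn, mixed with compound (final 10 μg/mL to 1 ng/mL) and Eu-MAdCAM-1 (final 1 nM) for 1 h at room temperature. Free ligand removed by centrifugation and washing; time-resolved fluorescence measured.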

[9] = AUC in Sprague-Dawley rat at 1 mg/kg, po; type: ADME, organism-based; parameters: dose 1 mg/kg, route oral; details: plasma; summary of the method: as §2
Cavia porcellus = assay: Inhibition of acetylcholine chloride-induced bronchial hyperesponsiveness in ovalbumin challenged guinea pig asthma model administered orally 1 hr before and 2.5 hrs after antigen challenge; type: functional
Summary of the method: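 Hartley guinea pigs (n = 8/group) sensitized with 1% OVA aerosol 10 min/day for 8 days, challenged a week later with 2% OVA aerosol 5 min; metyrapone iv and pyrilamine ip pretreatment. Oral doses 0.8, 2, 5 or 12.5 mg/kg at 1 h before and 2.5 h after challenge. At 22-27.5 h, stepwise ACh aerosol (0.0625-2 mg/mL); PC100ACh from sRaw.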

Mus musculus [10] = assay: Antiinflammatory activity in Ascaris suum antigen-induced BALB/c AnNCrj mouse asthma model assessed as inhibition of eosinophil infiltration in BAL fluid orally administered twice daily 15 mins before and 8, 24 and 32 hrs after antigen challenge measured 48 hrs after antigen challenge; type: functional, organism-based; summary of the method: as §1
[11] = AUC in cynomolgus monkey at 0.5 mg/kg, po; type: ADME, organism-based, Macaca fascicularis; parameters: dose 0.5 mg/kg, route oral; details: plasma
Summary of the method: (§3)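 Female cynomolgus monkeys (3.5-4 kg), fasted 18 h, three per group. Dose 0.5 mg/kg, oral as suspension in 0.5% MC or iv in saline with 3 equiv NaOH. Blood sampled from 0.08 (iv) or 0.25 (po) up to 24 h, food after 4 h; plasma LC/MS/MS, noncompartmental analysis.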

[12] = target: Integrin alpha-IIb/beta-3 (Homo sapiens) (UniProt P05106+P08514); assay: Inhibition of integrin alpha2bbeta3 receptor dependent platelet aggregation at 16 uM
Summary of the method: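 Platelet-rich plasma prepared from citrated blood of two volunteers. Compound in DMSO preincubated with PRP for 2 min at 37 °C, then aggregation induced with collagen; aggregation rate followed for 10 min.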

[13] = Oral bioavailability in Beagle dog at 0.5 mg/kg, po; type: ADME, organism-based, Canis lupus familiaris; details: in vivo
Summary of the method: (§4)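 Male beagle dogs (10-12 kg), fasted 18 h, three per group; cassette dosing 0.5 mg/kg in 0.5% MC with 3 equiv NaOH (po) or saline with 3 equiv NaOH (iv). Blood taken 0.08 (iv) or 0.25 (po) to 24 h, fed after 4 h; plasma assayed by LC/MS/MS, noncompartmental analysis.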

[14] = AUC in Beagle dog at 0.5 mg/kg, po; type: ADME, organism-based, Canis lupus familiaris; parameters: dose 0.5 mg/kg, route oral; details: plasma; summary of the method: as §4
[15] = Cmax in Sprague-Dawley rat at 1 mg/kg, po; type: ADME, organism-based; parameters: dose 1 mg/kg, route oral; details: in vivo; summary of the method: as §2
[16] = Clearance in Beagle dog at 0.5 mg/kg, iv; type: ADME, organism-based, Canis lupus familiaris; parameters: dose 0.5 mg/kg, route intravenous; details: in vivo; summary of the method: as §4
[17] = Half life in cynomolgus monkey at 0.5 mg/kg, iv; type: ADME, organism-based, Macaca fascicularis; parameters: dose 0.5 mg/kg, route intravenous; details: in vivo; summary of the method: as §3
[18] = AUC in Sprague-Dawley rat at 1 mg/kg, iv; type: ADME, organism-based; parameters: dose 1 mg/kg, route intravenous; details: plasma; summary of the method: as §2
[19] = Half life in Sprague-Dawley rat at 1 mg/kg, po; type: ADME, organism-based; parameters: dose 1 mg/kg, route oral; details: in vivo; summary of the method: as §2
[20] = target: Intercellular adhesion molecule (ICAM-1), Integrin alpha-L/beta-2 (Homo sapiens) (UniProt P20701+P05362+P05107); assay: Inhibition of europium labeled human ICAM1 binding to human integrin alphaLbeta2 receptor at 162 uM by protein/protein binding assay; type: protein-complex assay
Summary of the method: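 Membrane-bound human LFA-1 immobilized at 1 μg/mL overnight at 4 °C, then blocked with BSA. Compound added with 2 nM Eu-labeled human ICAM-1 D1D5-IgG in 5% DMSO and bound for 2 h at room temperature; plates washed and Eu fluorescence read by time-resolved fluorometry.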

[21] = Half life in Beagle dog at 0.5 mg/kg, iv; type: ADME, organism-based, Canis lupus familiaris; parameters: dose 0.5 mg/kg, route intravenous; details: in vivo; summary of the method: as §4
[22] = Oral bioavailability in Sprague-Dawley rat at 1 mg/kg, po; type: ADME, organism-based; details: in vivo; summary of the method: as §2
[23] = Cmax in Beagle dog at 0.5 mg/kg, po; type: ADME, organism-based, Canis lupus familiaris; parameters: dose 0.5 mg/kg, route oral; details: in vivo; summary of the method: as §4
[24] = AUC in Beagle dog at 0.5 mg/kg, iv; type: ADME, organism-based, Canis lupus familiaris; parameters: dose 0.5 mg/kg, route intravenous; details: plasma; summary of the method: as §4
[25] = AUC in cynomolgus monkey at 0.5 mg/kg, iv; type: ADME, organism-based, Macaca fascicularis; parameters: dose 0.5 mg/kg, route intravenous; details: plasma; summary of the method: as §3
[26] = Half life in Beagle dog at 0.5 mg/kg, po; type: ADME, organism-based, Canis lupus familiaris; parameters: dose 0.5 mg/kg, route oral; details: in vivo; summary of the method: as §4
[27] = Half life in cynomolgus monkey at 0.5 mg/kg, po; type: ADME, organism-based, Macaca fascicularis; parameters: dose 0.5 mg/kg, route oral; details: in vivo; summary of the method: as §3
[28] = Cmax in cynomolgus monkey at 0.5 mg/kg, po; type: ADME, organism-based, Macaca fascicularis; parameters: dose 0.5 mg/kg, route oral; details: in vivo; summary of the method: as §3
Mus musculus [29] = assay: Toxicity in BALB/c AnNCrj mouse assessed as induction of hepatic injury at 200 mg/kg, po for 2 days; type: organism-based; parameters: dose 200 mg/kg, route oral; details: in vivo, 48 h
Summary of the method: (§5)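 Mice dosed iv at 50 mg/kg or orally at 25 or 200 (mg/kg)/day for 2 days, then assessed for liver injury.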

Mus musculus [30] = assay: Toxicity in BALB/c AnNCrj mouse assessed as induction of hepatic injury at 50 mg/kg, iv for 2 days; type: organism-based; parameters: dose 50 mg/kg, route intravenous; details: in vivo, 48 h; summary of the method: as §5
Mus musculus [31] = assay: Antiinflammatory activity in Ascaris suum antigen-induced BALB/c AnNCrj mouse asthma model assessed as reduction of acetylcholine chloride-induced bronchial hyperesponsiveness at 12.5 mg/kg, bid administered 15 mins before and 8, 24 and 32 hrs after antigen challenge measured 48 hrs after antigen challenge; type: functional; parameters: scale not given: the % may be the effect or the level left
Summary of the method: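 Sensitized/challenged BALB/c AnNCrj mice (Ascaris suum, as in the eosinophil model) dosed po in 0.5% MC/0.03% Tween 80 at 15 min before and 8, 24, 32 h after challenge. At 48 h, pentobarbital-anesthetized, tracheotomized, ventilated mice given ACh injection; lung resistance increase measured.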

[32] = Clearance in cynomolgus monkey at 0.5 mg/kg, iv; type: ADME, organism-based, Macaca fascicularis; parameters: dose 0.5 mg/kg, route intravenous; details: in vivo; summary of the method: as §3
[33] = Volume of distribution at steady state in Beagle dog at 0.5 mg/kg, iv; type: ADME, organism-based, Canis lupus familiaris; parameters: dose 0.5 mg/kg, route intravenous; details: in vivo, read-out: Vdss; summary of the method: as §4
[34] = Oral bioavailability in cynomolgus monkey at 0.5 mg/kg, po; type: ADME, organism-based, Macaca fascicularis; details: in vivo; summary of the method: as §3
[35] = Volume of distribution at steady state in cynomolgus monkey at 0.5 mg/kg, iv; type: ADME, organism-based, Macaca fascicularis; parameters: dose 0.5 mg/kg, route intravenous; details: in vivo, read-out: Vdss; summary of the method: as §3

T1 sequence (P05556 whole entry): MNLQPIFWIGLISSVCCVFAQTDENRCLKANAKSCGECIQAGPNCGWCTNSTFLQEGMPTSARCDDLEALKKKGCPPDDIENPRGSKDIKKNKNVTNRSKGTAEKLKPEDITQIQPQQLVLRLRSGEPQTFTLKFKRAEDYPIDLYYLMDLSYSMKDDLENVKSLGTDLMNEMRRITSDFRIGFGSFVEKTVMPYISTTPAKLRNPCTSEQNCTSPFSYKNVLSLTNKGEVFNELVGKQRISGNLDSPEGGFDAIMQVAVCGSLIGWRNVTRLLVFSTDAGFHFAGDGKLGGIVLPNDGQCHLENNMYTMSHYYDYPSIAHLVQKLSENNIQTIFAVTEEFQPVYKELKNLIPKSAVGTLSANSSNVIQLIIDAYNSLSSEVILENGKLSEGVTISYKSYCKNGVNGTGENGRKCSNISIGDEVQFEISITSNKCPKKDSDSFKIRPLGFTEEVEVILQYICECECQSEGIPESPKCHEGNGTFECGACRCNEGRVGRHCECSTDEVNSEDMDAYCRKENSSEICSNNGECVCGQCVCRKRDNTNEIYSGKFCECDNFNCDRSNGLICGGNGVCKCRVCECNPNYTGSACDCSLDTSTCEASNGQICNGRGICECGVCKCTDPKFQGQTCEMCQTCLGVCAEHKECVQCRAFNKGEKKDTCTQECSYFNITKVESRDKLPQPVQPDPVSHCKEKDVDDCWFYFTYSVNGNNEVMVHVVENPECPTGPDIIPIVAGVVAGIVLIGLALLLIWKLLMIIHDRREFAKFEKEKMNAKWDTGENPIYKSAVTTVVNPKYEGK
T1 sequence (P13612 whole entry): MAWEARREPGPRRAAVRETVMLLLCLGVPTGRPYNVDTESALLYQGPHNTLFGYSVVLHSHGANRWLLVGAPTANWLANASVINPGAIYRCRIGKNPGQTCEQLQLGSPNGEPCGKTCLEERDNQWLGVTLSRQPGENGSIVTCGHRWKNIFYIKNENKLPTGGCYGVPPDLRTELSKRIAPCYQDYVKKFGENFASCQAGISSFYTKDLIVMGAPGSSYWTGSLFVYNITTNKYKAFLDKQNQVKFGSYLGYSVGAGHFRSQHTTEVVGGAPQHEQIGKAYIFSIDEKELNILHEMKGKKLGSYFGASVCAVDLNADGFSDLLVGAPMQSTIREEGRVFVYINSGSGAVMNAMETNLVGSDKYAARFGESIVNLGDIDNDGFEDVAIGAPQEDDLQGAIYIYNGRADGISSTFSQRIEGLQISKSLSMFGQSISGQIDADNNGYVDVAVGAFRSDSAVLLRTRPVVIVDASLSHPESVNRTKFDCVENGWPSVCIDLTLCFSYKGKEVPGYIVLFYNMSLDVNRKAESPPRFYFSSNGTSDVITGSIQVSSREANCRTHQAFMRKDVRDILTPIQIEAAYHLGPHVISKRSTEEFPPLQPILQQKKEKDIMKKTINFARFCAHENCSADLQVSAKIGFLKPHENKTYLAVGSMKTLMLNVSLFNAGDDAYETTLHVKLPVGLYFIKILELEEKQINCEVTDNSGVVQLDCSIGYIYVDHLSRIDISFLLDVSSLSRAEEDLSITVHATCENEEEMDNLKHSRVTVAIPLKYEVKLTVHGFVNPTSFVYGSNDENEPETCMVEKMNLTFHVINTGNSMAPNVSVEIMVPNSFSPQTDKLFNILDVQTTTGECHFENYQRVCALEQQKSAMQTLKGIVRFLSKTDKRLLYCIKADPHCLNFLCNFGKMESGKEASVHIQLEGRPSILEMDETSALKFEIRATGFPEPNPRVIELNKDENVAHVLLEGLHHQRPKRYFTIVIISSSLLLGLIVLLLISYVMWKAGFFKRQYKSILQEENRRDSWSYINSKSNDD

IC50 (Integrin alpha-4/beta-1 [2]): 2.6 nM | concentration at 0.25 h [3]: 5160 ng/mL | IC50 (Integrin alpha-4/beta-1 [4]): 92 nM | clearance [5]: 5 mL/min/kg | Vd [6]: 0.139 L/kg | half-life [7]: 0.7 h
Compound: Cn1cc(C(=O)Nc2ccc(CC(=O)N3C[C@@H](F)C[C@H]3CO[C@H]3CC[C@H](C(=O)O)CC3)cc2Cl)c2ccccc21
inhibition (INH) (Mus musculus [1]): 13%

inhibition [8]: 41% | AUC [9]: 975 ng·h/mL | IC50 (Integrin alpha-4/beta-1 [2]): 5.4 nM | AUC [11]: 3480 ng·h/mL | inhibition [12]: 10% | bioavailability [13]: 91% | AUC [14]: 6090 ng·h/mL | concentration at 0.25 h [3]: 6150 ng/mL | Cmax [15]: 385 ng/mL | clearance [16]: 1.7 mL/min/kg | half-life [17]: 6.3 h | IC50 (Integrin alpha-4/beta-1 [4]): 93 nM | AUC [18]: 865 ng·h/mL | half-life [19]: 1.5 h | inhibition [20]: 9% | half-life [21]: 2.1 h | bioavailability [22]: > 100% | Cmax [23]: 1590 ng/mL | AUC [24]: 6710 ng·h/mL | AUC [25]: 5140 ng·h/mL | half-life [26]: 2 h | half-life [27]: 5.5 h | clearance [5]: 19.3 mL/min/kg | Cmax [28]: 431 ng/mL | Vd [6]: 1.22 L/kg | clearance [32]: 1.8 mL/min/kg | half-life [7]: 1 h | Vd [33]: 0.164 L/kg | bioavailability [34]: 68% | Vd [35]: 0.223 L/kg
Compound: CO[C@H]1C[C@@H](CO[C@H]2CC[C@H](C(=O)O)CC2)N(C(=O)Cc2cc(Cl)c(NC(=O)c3cn(C)c4ccccc34)cc2Cl)C1
inhibition (INH) (Mus musculus [1]): 53% | Activity (Cavia porcellus): Dose-dependent effect | ED50 (Cavia porcellus; po, read-out: ID50 (the source's name)): 3 mg/kg | Activity (Mus musculus [10]): Dose-dependent effect | Activity (Mus musculus [29]): Non-toxic | Activity (Mus musculus [30]): Non-toxic | Activity (Mus musculus [31]): 83%
